The values below come from ChEMBL document CHEMBL3272012, “5-(Tetradecyloxy)-2-furancarboxylic acid and related hypolipidemic fatty acid-like alkyloxyarylcarboxylic acids” (J Med Chem, 1977).

Series [1] has as its system Rattus norvegicus. Description: Hypolipidemic activity in Wistar rat assessed as reduction in plasma triglyceride level at 489 umol/kg/day administered through diet for 10 days. Type of series: functional. Particulars: 240 h.
Series [2] concerns Rattus norvegicus. As to the kind of experiment: Increase in liver weight in Wistar rat at 489 umol/kg/day administered through diet for 10 days. Type of series: ADME, organism-based. Particulars: in vivo, po, 240 h.
The test system of series [3] is Rattus norvegicus. Description: Increase in cholesterol level in Wistar rat liver at 489 umol/kg/day administered through diet for 10 days. The conditions noted are these: in vivo, po, 240 h. Format: ADME, organism-based.
The subject of series [4] is Rattus norvegicus. As to the kind of experiment: Hypolipidemic activity in Wistar rat assessed as reduction in plasma cholesterol level at 489 umol/kg/day administered through diet for 10 days. Type of series: functional. The conditions noted are these: 240 h. Put shortly: (§1)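 Young male Wistar rats, 170-190 g initial weight, groups of six, given compound mixed thoroughly into Purina Lab Chow ad libitum for 4 or 10 days as stated. Daily dose calculated from food consumption and body weight. Bled by cardiac puncture at end of treatment; plasma cholesterol measured by automated procedure. Expressed as percent reduction versus simultaneous untreated control group; Student's t test.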

Series [5] concerns Rattus norvegicus. As to the kind of experiment: Hypolipidemic activity in Wistar rat assessed as reduction in plasma triglyceride level at 571 umol/kg/day administered through diet for 10 days. The conditions noted are these: 240 h. Format: functional.
The test system of series [6] is Rattus norvegicus. Description: Increase in liver weight in Wistar rat at 571 umol/kg/day administered through diet for 10 days. Format: ADME, organism-based. Particulars: in vivo, po, 240 h.
Series [7] relates to Rattus norvegicus. As to the kind of experiment: Hypolipidemic activity in Wistar rat assessed as reduction in plasma cholesterol level at 571 umol/kg/day administered through diet for 10 days. Particulars: 240 h. Type of series: functional. Put shortly: (§2)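 Young male Wistar rats (initial weight 170-190 g), groups of six, fed compound mixed into Purina Lab Chow ad libitum for 4 or 10 days; daily dose calculated from food consumption and body weight. Bled by cardiac puncture; plasma cholesterol and triglycerides by automated procedures; percent reduction versus simultaneous untreated controls, Student's t test.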

Series [8] concerns Rattus norvegicus. Description: Increase in cholesterol level in Wistar rat liver at 571 umol/kg/day administered through diet for 10 days. The conditions noted are these: in vivo, po, 240 h. Format: ADME, organism-based.
The subject of series [9] is Rattus norvegicus. As to the kind of experiment: Hypolipidemic activity in Wistar rat assessed as reduction in plasma cholesterol level at 444 umol/kg/day administered through diet for 10 days. Format: functional. Particulars: 240 h. Put shortly:
as §1

The test system of series [10] is Rattus norvegicus. As to the kind of experiment: Increase in liver weight in Wistar rat at 444 umol/kg/day administered through diet for 10 days. Type of series: ADME, organism-based. Particulars: in vivo, po, 240 h.
Series [11] has as its system Rattus norvegicus. Description: Hypolipidemic activity in Wistar rat assessed as reduction in plasma triglyceride level at 444 umol/kg/day administered through diet for 10 days. Format: functional. Particulars: 240 h.
Series [12] relates to Rattus norvegicus. As to the kind of experiment: Increase in cholesterol level in Wistar rat liver at 444 umol/kg/day administered through diet for 10 days. Format: ADME, organism-based. The conditions noted are these: in vivo, po, 240 h.
Series [13] deals with Rattus norvegicus. Description: Increase in liver weight in Wistar rat at 1498 umol/kg/day administered through diet for 10 days. Type of series: ADME, organism-based. The conditions noted are these: in vivo, po, 240 h.
The subject of series [14] is Rattus norvegicus. Description: Increase in cholesterol level in Wistar rat liver at 1498 umol/kg/day administered through diet for 10 days. Type of series: ADME, organism-based. Particulars: in vivo, po, 240 h.
The test system of series [15] is Rattus norvegicus. Description: Increase in cholesterol level in Wistar rat liver at 179 umol/kg/day administered through diet for 10 days. Type of series: ADME, organism-based. The conditions noted are these: in vivo, po, 240 h. Put shortly:
(§3)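 Male Wistar rats (170-190 g), six per group, given compound by admixture to lab chow ad libitum for 4 or 10 days, dose derived from food intake. Liver cholesterol determined by automated procedure, expressed as mg/g wet tissue, compared with an untreated control group by Student's t test.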

Series [16] has as its system Rattus norvegicus. Description: Increase in liver weight in Wistar rat at 558 umol/kg/day administered through diet for 10 days. Format: ADME, organism-based. The conditions noted are these: in vivo, po, 240 h. Put shortly: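 Male Wistar rats (170-190 g initial), groups of six, dosed via diet ad libitum for 4 or 10 days, daily dose from food consumption. Liver wet weight measured, expressed as g/100 g final body weight, compared with untreated controls run simultaneously.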

In series [17] the test system is Rattus norvegicus. As to the kind of experiment: Hypolipidemic activity in Wistar rat assessed as reduction in plasma triglyceride level at 558 umol/kg/day administered through diet for 10 days. Type of series: functional. Particulars: 240 h. Put shortly:
as §2

Series [18] concerns Rattus norvegicus. As to the kind of experiment: Hypolipidemic activity in Wistar rat assessed as reduction in plasma cholesterol level at 179 umol/kg/day administered through diet for 10 days. Format: functional. Particulars: 240 h. Put shortly:
(§4)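 Young male Wistar rats, 170-190 g at start, in groups of six, given compound mixed into Purina Lab Chow ad libitum for 4 or 10 days as stated. Daily dose was calculated from food consumption and body weight. Plasma was taken by cardiac puncture at the end and cholesterol measured by automated procedure. Results are % reduction versus a concurrent untreated control group, with Student's t test.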

The test system of series [19] is Rattus norvegicus. As to the kind of experiment: Increase in cholesterol level in Wistar rat liver at 558 umol/kg/day administered through diet for 10 days. The conditions noted are these: in vivo, po, 240 h. Type of series: ADME, organism-based. Put shortly: as §3
The subject of series [20] is Rattus norvegicus. Description: Hypolipidemic activity in Wistar rat assessed as reduction in plasma cholesterol level at 1498 umol/kg/day administered through diet for 10 days. Type of series: functional. The conditions noted are these: 240 h. Put shortly:
as §4

Series [21] has as its system Rattus norvegicus. As to the kind of experiment: Hypolipidemic activity in Wistar rat assessed as reduction in plasma cholesterol level at 558 umol/kg/day administered through diet for 10 days. The conditions noted are these: 240 h. Type of series: functional. Put shortly: as §2
In series [22] the test system is Rattus norvegicus. Description: Hypolipidemic activity in Wistar rat assessed as reduction in plasma triglyceride level at 1498 umol/kg/day administered through diet for 10 days. Format: functional. The conditions noted are these: 240 h. Put shortly:
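Young male Wistar rats, 170-190 g initial weight, six per group, fed drug mixed thoroughly into Purina Lab Chow ad libitum for the stated days; daily dose calculated from food consumption and body weight. Bled by cardiac puncture at end; plasma cholesterol and triglycerides by automated procedures, expressed as percent reduction versus simultaneous untreated controls; Student's t test.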

Series [23] concerns Rattus norvegicus. As to the kind of experiment: Hypolipidemic activity in Wistar rat assessed as reduction in plasma triglyceride level at 179 umol/kg/day administered through diet for 10 days. Format: functional. The conditions noted are these: 240 h. Put shortly: as §2
Series [24] deals with Rattus norvegicus. Description: Hypolipidemic activity in Wistar rat assessed as reduction in plasma triglyceride level at 428 umol/kg/day administered through diet for 10 days. Type of series: functional. Particulars: 240 h.
In series [25] the test system is Rattus norvegicus. Description: Increase in liver weight in Wistar rat at 470 umol/kg/day administered through diet for 4 days. Particulars: in vivo, po, 96 h. Type of series: ADME, organism-based.
Series [26] has as its system Rattus norvegicus. Description: Hypolipidemic activity in Wistar rat assessed as reduction in plasma cholesterol level at 470 umol/kg/day administered through diet for 4 days. Format: functional. The conditions noted are these: 96 h. Put shortly:
as §1

For series [27], the system named is Rattus norvegicus. Description: Increase in cholesterol level in Wistar rat liver at 470 umol/kg/day administered through diet for 4 days. The conditions noted are these: in vivo, po, 96 h. Format: ADME, organism-based.
Series [28] has as its system Rattus norvegicus. Description: Hypolipidemic activity in Wistar rat assessed as reduction in plasma triglyceride level at 470 umol/kg/day administered through diet for 4 days. The conditions noted are these: 96 h. Format: functional.
The subject of series [29] is Rattus norvegicus. As to the kind of experiment: Hypolipidemic activity in Wistar rat assessed as reduction in plasma cholesterol level at 428 umol/kg/day administered through diet for 10 days. Type of series: functional. The conditions noted are these: 240 h. Put shortly:
as §1

As for `CCCCCCCCCCOc1ccc(C(=O)OC)cc1`, the inhibition in vivo – broadly, the drop in the measured response relative to a control, in per cent – at 489 µmol/kg was found to be 94% in [1] and 36% in series [4]. The results for the Activity in series [2] and in series [3] were 19% and 43%, respectively.

As for `CCCCCCCCCCCCCc1ccc(C(=O)O)cc1`, the figures for the inhibition in vivo at 571 µmol/kg in [5] and in series [7] were 77% and 54%, respectively. Moreover, the Activity in series [6] came to 25%; in series [8], 61%.

On to `CCCCCCCCCCCOc1ccc(C(=O)OC)cc1`, for which the results for the inhibition in vivo at 444 µmol/kg in series [9] and in [11] were 45% and 88%, respectively. The figures for the Activity in series [10] and in [12] were 23% and 41%, respectively.

Consider `CCCCCCCCCCCCc1ccc(C(=O)O)cc1`, for which the Activity in series [13] is 38%; in series [14], 323%; in series [15], 79%; in [16], 29%; in [19] it was 215%. Further, the inhibition in vivo at 558 µmol/kg in [17] came out at 78%; in [21] it was 48%. For the same molecule, the inhibition in vivo at 179 µmol/kg in series [18] amounted to 34%; in series [23] it was 62%. Further, the inhibition in vivo at 1498 µmol/kg in series [20] came to 55%; in series [22] it was 74%.

As to `CCCCCCCCCCCCOc1ccc(C(=O)O)cc1`, the inhibition in vivo at 428 µmol/kg in [24] amounted to 31%; in [29], 16%. Also, the Activity in series [25] and in series [27] was 22% each time. Also, the figures for the inhibition in vivo at 470 µmol/kg in [26] and in [28] were 33% and 58%, respectively.
